Screening data: PubChem, The Scripps Research Institute Molecular Screening Center
Only some compounds are listed: those with a hit (about 2.6% of all), similar ones and a draw of the others.
ABHD4 inh: inhibitors of mouse ABHD4; purified mABHD4, FP-Rh probe fluorescence polarization; inhibition, % at 8.92 µM; 0.54% of 370,000 active; AID 720543;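 active = inhibition exceeding the mean over every tested compound plus 3 SD, cut at about 30% in these data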
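Assay system: mouse ABHD4 enzyme, wild type / Also added: fluorescent activity-based probe FP-Rh / Doses: single nominal dose of 8.92 µM, 0.89% DMSO final / Timing: 45 min compound pre-incubation plus 60 min probe step, 25 °C / Signal: FP readout, ex 525 nm / em 598 nm / Control set: S159A mutant/DMSO as 100%, compound-well median as 0%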
TCR-CD3 inh: blocks the human TCR-CD3 interaction; TAMRA-labeled TCR probe fluorescence, biochemical; inhibition, % at 9.4 µM; 0.37% of 360,000 active; AID 651800;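 note: recombinant mutant TCR 2C K166C tagged with TAMRA read by polarization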
SIAE primary: inhibitors of human sialic acid acetylesterase SIAE | SIAE FP-Rh probe binding, fluorescence polarization | Q9HAT2 | 0.69% of 370,000 active | inhibition, % at 9.66 µM;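 active = inhibition above a cutoff: mean of compounds within the control limits plus 3 SD of those, cut at about 17% in these data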
PRMT1 FP inh: PRMT1 (human) inhibition, primary screen; recombinant PRMT1, activity-based probe fluorescence polarization; inhibition, % at 2.79 µM; 1.3% of 370,000 active; AID 652257;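 active = inhibition above about 21% made by adding two undisclosed values, limit read from the data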
HTRA1 inhibitor: inhibitors of human serine peptidase HTRA1; 0.5% of 340,000 active; inhibition, % at 5.96 µM; Q92743; recombinant HTRA1, FP-rhodamine activity-based probe, fluorescence polarization; in the data active = inhibition above about 36%
Target sequence (Q92743 whole entry, looked up): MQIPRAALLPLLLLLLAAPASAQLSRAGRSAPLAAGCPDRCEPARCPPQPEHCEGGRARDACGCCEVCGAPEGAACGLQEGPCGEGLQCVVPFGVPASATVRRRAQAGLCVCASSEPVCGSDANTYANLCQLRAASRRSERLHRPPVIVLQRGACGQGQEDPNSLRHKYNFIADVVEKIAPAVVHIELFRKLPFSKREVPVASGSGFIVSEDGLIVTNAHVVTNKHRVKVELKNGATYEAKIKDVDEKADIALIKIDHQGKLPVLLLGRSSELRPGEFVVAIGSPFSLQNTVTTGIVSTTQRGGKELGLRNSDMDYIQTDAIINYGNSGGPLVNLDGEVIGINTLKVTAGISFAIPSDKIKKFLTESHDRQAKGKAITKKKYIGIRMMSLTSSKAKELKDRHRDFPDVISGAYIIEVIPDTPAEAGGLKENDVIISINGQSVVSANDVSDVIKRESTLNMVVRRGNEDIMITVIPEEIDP
BSA probe FL: BSA probe counter-screen for TCR-CD3 inhibitors | 10% of 1,200 active | AID 652035 | shares compounds with TCR-CD3 inh | TAMRA-labeled BSA probe fluorescence counterscreen | inhibition, % at 9.4 µM; in the data active = inhibition above about 23%
TCR-CD3 conf: TCR-CD3 interaction inhibition, confirmation; 48% of 1,200 active; shares compounds with TCR-CD3 inh; inhibition, % at 9.4 µM; TAMRA-labeled TCR probe fluorescence binding assay; AID 652036
PRMT1 inh conf: confirmation of human PRMT1 inhibitors | shares compounds with PRMT1 FP inh | recombinant His-PRMT1, activity-based probe fluorescence polarization | inhibition, % at 2.79 µM | 42% of 3,300 active;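 active = mean inhibition across replicates above the hit cutoff derived for the earlier primary screen, cut at about 22% in these data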
ABHD4 confirm: confirmation of mouse ABHD4 inhibitors; shares compounds with ABHD4 inh; purified mABHD4, FP-Rh probe fluorescence polarization; inhibition, % at 8.92 µM; 55% of 1,800 active; AID 720658;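 active = mean inhibition across replicates above the hit cutoff set in the primary screen, cut at about 30% in these data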
SIAE confirm: human SIAE inhibition, confirmation | 13% of 2,300 active | inhibition, % at 9.66 µM | SIAE FP-Rh activity-based probe, fluorescence polarization | shares compounds with SIAE primary;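 active = mean inhibition of the replicates above the hit cutoff set in the primary screen, cut at about 17% in these data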;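 note: inhibitors lower polarization as more probe stays unbound to SIAE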
Large screens that a line does not name were inactive (follow-up assays come after a bar, where shown). Cut-off read from the data, not from the text of the source, unless noted: active = inhibition above about 19%; inactive = the rest.

O=C(OCCN1CCCC12CCC(c1ccccc1)CC2)c1ccccc1 (stereo not given)	none (no result: TCR-CD3 inh, HTRA1 inhibitor)
O=C(CCc1ccc(S(=O)(=O)N2CCOCC2)cc1)N/N=C/c1ccc(O)c(O)c1O	TCR-CD3 inh 28, SIAE primary 28, PRMT1 FP inh 33 | BSA probe FL inactive | TCR-CD3 conf 25 | PRMT1 inh conf 50 | SIAE confirm inactive
O=C(Cn1c(=O)c2cccn2c2cccnc21)NCCCN1CCN(c2ccccc2)CC1	none (no result: TCR-CD3 inh, HTRA1 inhibitor)
c1cc(-c2ccoc2)n2ccnc2c1	ABHD4 inh 50, TCR-CD3 inh 25 (no result: HTRA1 inhibitor) | BSA probe FL inactive | TCR-CD3 conf inactive | ABHD4 confirm inactive
COc1ccc(NC(=O)NNC(=O)CCn2nc(C)c([N+](=O)[O-])c2C)cc1OC	none (no result: TCR-CD3 inh, HTRA1 inhibitor)
CC(=O)c1sc2nc(-c3ccco3)ccc2c1N	ABHD4 inh 31, TCR-CD3 inh 24, PRMT1 FP inh 52 (no result: HTRA1 inhibitor) | BSA probe FL inactive | TCR-CD3 conf inactive | ABHD4 confirm inactive
Cc1nonc1CN(C)C(=O)CC1C(=O)NCCN1Cc1ccccc1C(F)(F)F (stereo not given)	none
O=C(CCC(=O)Nc1cccc(Cl)c1)N/N=C/c1cc([N+](=O)[O-])ccc1O	TCR-CD3 inh 28, SIAE primary 18 | BSA probe FL inactive | TCR-CD3 conf 41 | SIAE confirm inactive
O=C(N/N=C/c1cn(Cc2cccc(F)c2)c2ccccc12)c1cc(O)cc(O)c1	TCR-CD3 inh 47, SIAE primary 37 | BSA probe FL inactive | TCR-CD3 conf 27 | SIAE confirm inactive
Nc1ccc2c(c1)C/C(=C/c1ccco1)C2=O	TCR-CD3 inh 22, SIAE primary 23, PRMT1 FP inh 39 | BSA probe FL inactive | TCR-CD3 conf inactive | PRMT1 inh conf 33 | SIAE confirm inactive
COc1cc(C(=O)OCC(=O)N2CCCC2=O)cc(OC)c1C	ABHD4 inh 45, TCR-CD3 inh 43, SIAE primary 17, PRMT1 FP inh 96 | BSA probe FL inactive | TCR-CD3 conf inactive | PRMT1 inh conf inactive | ABHD4 confirm inactive | SIAE confirm inactive
CN(Cc1ccccc1)Cc1c(O)ccc2ccccc12	none
NNC(=O)c1oc2nc(-c3ccco3)cc(-c3ccco3)c2c1N	TCR-CD3 inh 25, SIAE primary 50, PRMT1 FP inh 38 (no result: HTRA1 inhibitor) | BSA probe FL inactive | TCR-CD3 conf inactive | SIAE confirm 74
CCN(CC)S(=O)(=O)c1ccc(C(=O)NCc2ccc3c(c2)cc(C)n3C)cc1	ABHD4 inh 104, TCR-CD3 inh 74, SIAE primary 28 | BSA probe FL inactive | TCR-CD3 conf inactive | ABHD4 confirm inactive | SIAE confirm inactive
CCOC(=O)C1CCCN(C(=O)C2COc3ccccc3O2)C1 (stereo not given)	ABHD4 inh 45, TCR-CD3 inh 28, SIAE primary 108 | BSA probe FL inactive | TCR-CD3 conf inactive | ABHD4 confirm inactive | SIAE confirm inactive
Cc1cc2c(c(=O)o1)C(c1ccc([N+](=O)[O-])o1)C(C#N)=C(N)O2 (stereo not given)	ABHD4 inh 32, TCR-CD3 inh 38, SIAE primary 23 (no result: HTRA1 inhibitor) | BSA probe FL inactive | TCR-CD3 conf inactive | ABHD4 confirm inactive | SIAE confirm inactive
Cc1ccc(C(O)C(=O)c2ccco2)cc1 (stereo not given)	none
CCNc1ccccc1CP(=O)(c1ccccc1)c1ccccc1O (stereo not given)	ABHD4 inh 77, TCR-CD3 inh 51, SIAE primary 35, PRMT1 FP inh 75 (no result: HTRA1 inhibitor) | BSA probe FL inactive | TCR-CD3 conf inactive | ABHD4 confirm 46 | SIAE confirm inactive
COC(=O)C12CCCN1C1C(=O)N(Cc3ccc(C(N)=O)cc3)CC1C2 (stereo not given)	none (no result: TCR-CD3 inh, HTRA1 inhibitor)
O=C(Nc1nc2ccccc2s1)c1ccc(F)cc1	none
CC(=O)Nc1ccc(C(=O)N/N=C/c2cc(Br)cc(Br)c2O)cc1	TCR-CD3 inh 40, SIAE primary 33 | BSA probe FL inactive | TCR-CD3 conf 42 | SIAE confirm inactive
Cc1cccc(-c2nnc(SCC(=O)NC3CCCC3)o2)c1	none
O=C(COc1ccccc1)Nc1nc(-c2cccnc2)cs1	none
COc1ccc(NC(=O)c2ccc(NC(=O)C(C)C)cc2)c([N+](=O)[O-])c1	none
CCCCN1CCN(C(=O)C2CCCN(C(=O)c3ccc4c(c3)NC(=O)CS4)C2)CC1 (stereo not given)	none (no result: TCR-CD3 inh, HTRA1 inhibitor)
CCCC[C@@H](CCCc1ccc(F)cc1)CCC(=O)N(c1ccccc1)c1ccccc1	none (no result: TCR-CD3 inh, HTRA1 inhibitor)
CC(=O)Nc1ccc(Nc2c3c4c(cccc4n(C)c2=O)C(=O)c2ccccc2-3)cc1	ABHD4 inh 31, TCR-CD3 inh 21, PRMT1 FP inh 71 | BSA probe FL 55 | TCR-CD3 conf 37 | ABHD4 confirm 33
CC1=NN(c2ccccc2)C(=O)C1C=Nc1ccc(N(C)C)cc1 (stereo not given)	ABHD4 inh 39, TCR-CD3 inh 23, PRMT1 FP inh 29 (no result: HTRA1 inhibitor) | BSA probe FL inactive | TCR-CD3 conf inactive | ABHD4 confirm inactive
O=C(CC1CCCC1)N1CC[C@H]2[C@H](CCCN2Cc2ccccc2)C1	none (no result: TCR-CD3 inh, HTRA1 inhibitor)
O=C(CSc1nc2c(c(=O)[nH]1)CCCC2)N1CCOCC1	none (no result: TCR-CD3 inh, HTRA1 inhibitor)
O=C(N/N=C\c1c(O)ccc2ccccc12)c1ccc(O)cc1	TCR-CD3 inh 28, SIAE primary 27 | BSA probe FL inactive | TCR-CD3 conf 21 | SIAE confirm inactive
COC(=O)c1cc(-c2ccc(Oc3ccccc3)cc2)c(=O)n2c1CCC2	none (no result: TCR-CD3 inh, HTRA1 inhibitor)
O=C(COC(=O)Cc1cccs1)Nc1ccc(OC(F)(F)F)cc1	ABHD4 inh 108, TCR-CD3 inh 62, SIAE primary 133, PRMT1 FP inh 78 | BSA probe FL inactive | TCR-CD3 conf inactive | SIAE confirm inactive
CN(C)CC(=O)N[C@@H]1C[C@@H]2O[C@@H](CO)CC[C@@H]2O[C@@H]1CCc1ccc(-c2ccc(F)cc2)cc1	none (no result: TCR-CD3 inh, HTRA1 inhibitor)
Cc1ccc(-n2c(SCc3ccc(Cl)c(Cl)c3)nnc2-c2ccc(C(C)(C)C)cc2)cc1	none (no result: TCR-CD3 inh, HTRA1 inhibitor)
